Converted amounts (≈) assume the structure as drawn.
Legend:
Candida parapsilosis [1] = experiment: Antifungal activity against Candida parapsilosis assessed as FICI in presence of voriconazole; type: functional
Method in brief: (§1)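 Checkerboard combination scored by fractional inhibitory concentration index. Acylhydrazone serially diluted 16 to 0.015 μg/mL (11 dilutions). Partner drug in seven dilutions: fluconazole 12 to 0.19 μg/mL, amphotericin B 5 to 0.078 μg/mL, caspofungin, itraconazole or voriconazole 8 to 0.007 μg/mL.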

Pichia kudriavzevii [2] = experiment: Antifungal activity against Candida krusei 6258 assessed as FICI in presence of caspofungin; type: functional; method in brief: as §1
[3] = Selectivity index, ratio of LD50 for human A549 cells to MIC80 for Cryptococcus neoformans H99; type: toxicity; conditions: read-out: Selectivity Index
Method in brief: (§2)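 SI = LD₅₀/MIC₈₀. Cytotoxicity: A549 or HepG2 cells (DMEM, 10% FBS, passage 7, 10⁵ cells/well) adhered 14 h, then exposed to 0.03–128 μg/mL for 24 or 48 h at 37°C, 5% CO₂; MTT 4 h, formazan dissolved in DMSO, read at 570 nm. MIC₈₀ against C. neoformans from broth microdilution in HEPES-buffered YNB, pH 7.0.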

Cryptococcus neoformans [4] = experiment: Antifungal activity against Cryptococcus neoformans H99 assessed as FICI in presence of amphotericin B; type: functional, var grubii H99; method in brief: as §1
[Candida] auris [5] = Antifungal activity against Candida auris assessed as FICI in presence of itraconazole; type: functional, Candidozyma auris; method in brief: as §1
Candida albicans [6] = experiment: Antifungal activity against Candida albicans assessed as FICI in presence of voriconazole; type: functional; method in brief: as §1
Cryptococcus neoformans [7] = experiment: Antifungal activity against Cryptococcus neoformans H99 assessed as FICI in presence of itraconazole; type: functional, var grubii H99; method in brief: as §1
Aspergillus fumigatus [8] = experiment: Antifungal activity against Aspergillus fumigatus assessed as FICI in presence of fluconazole; type: functional; method in brief: as §1
Candida parapsilosis [9] = experiment: Antifungal activity against Candida parapsilosis measured after 24 to 72 hrs; type: functional; conditions: Lodderomyces parapsilosis
Method in brief: (§3)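 Modified CLSI broth microdilution with inoculum per M27A3. Compounds were serially diluted 32 to 0.03 μg/mL. Media: C. neoformans in HEPES-buffered YNB without amino acids (pH 7.0, 2% glucose); Candida strains in YNB without ammonium sulfate or amino acids plus 1% asparagine (pH 7.0, 2% glucose); A. fumigatus in RPMI (pH 7.0, 2% glucose).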

Candida albicans [10] = experiment: Antifungal activity against Candida albicans assessed as FICI in presence of itraconazole; type: functional; method in brief: as §1
Aspergillus fumigatus [11] = experiment: Antifungal activity against Aspergillus fumigatus measured after 24 to 72 hrs; type: functional; method in brief: as §3
Pichia kudriavzevii [12] = experiment: Antifungal activity against Candida krusei 6258 assessed as FICI in presence of itraconazole; type: functional; method in brief: as §1
Aspergillus fumigatus [13] = experiment: Antifungal activity against Aspergillus fumigatus assessed as FICI in presence of voriconazole; type: functional; method in brief: as §1
Cryptococcus neoformans [14] = experiment: Fungicidal activity against Cryptococcus neoformans H99 measured up to 96 hrs by time-kill assay; type: functional, organism-based; conditions: var grubii H99
Method in brief: (§4)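 Overnight C. neoformans washed in PBS and resuspended in HEPES-buffered YNB, pH 7.4. 2 × 10⁴ cells exposed to a range of drug concentrations in 10 mL with 0.5% DMSO final, at 37°C, 5% CO₂, shaking at 200 rpm. Aliquots sampled over 96 h, diluted and plated on YPD; CFU counted after 48 h at 30°C.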

Cryptococcus neoformans [15] = experiment: Antifungal activity against Cryptococcus neoformans H99 assessed as FICI in presence of fluconazole; type: functional, var grubii H99; method in brief: as §1
Pichia kudriavzevii [16] = experiment: Antifungal activity against Candida krusei 6258 assessed as FICI in presence of fluconazole; type: functional; method in brief: as §1
[Candida] auris [17] = Antifungal activity against Candida auris measured after 24 to 72 hrs; type: functional; conditions: Candidozyma auris; method in brief: as §3
Aspergillus fumigatus [18] = experiment: Antifungal activity against Aspergillus fumigatus assessed as FICI in presence of itraconazole; type: functional; method in brief: as §1
Candida parapsilosis [19] = experiment: Antifungal activity against Candida parapsilosis assessed as FICI in presence of fluconazole; type: functional; method in brief: as §1
[20] = Selectivity index, ratio of LD50 for human HepG2 cells to MIC80 for Cryptococcus neoformans H99; type: toxicity; conditions: read-out: Selectivity Index; method in brief: as §2
Pichia kudriavzevii [21] = experiment: Antifungal activity against fluconazole-resistant Candida krusei assessed as FICI in presence of voriconazole; type: functional
Method in brief: (§5)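 Checkerboard in 96-well plate. Test compound diluted 16 to 0.015 μg/mL (11 dilutions) against the partner drug in seven dilutions: fluconazole 12 to 0.19 μg/mL, caspofungin, itraconazole or voriconazole 8 to 0.007 μg/mL. Fractional inhibitory concentration index (FICI) calculated from the combinations.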

Candida parapsilosis [22] = experiment: Antifungal activity against Candida parapsilosis assessed as FICI in presence of caspofungin; type: functional; method in brief: as §1
Candida albicans [23] = experiment: Antifungal activity against Candida albicans assessed as FICI in presence of fluconazole; type: functional; method in brief: as §1
Cryptococcus neoformans [24] = experiment: Fungicidal activity against Cryptococcus neoformans H99 measured after 12 hrs by time-kill assay; type: functional, var grubii H99; method in brief: as §4
Cryptococcus neoformans [25] = experiment: Fungicidal activity against Cryptococcus neoformans H99 measured after 24 hrs by time-kill assay; type: functional, var grubii H99; method in brief: as §4
[Candida] auris [26] = Antifungal activity against Candida auris assessed as FICI in presence of fluconazole; type: functional, Candidozyma auris; method in brief: as §1
Candida parapsilosis [27] = experiment: Antifungal activity against Candida parapsilosis assessed as FICI in presence of itraconazole; type: functional; method in brief: as §1
Cryptococcus neoformans [28] = experiment: Antifungal activity against Cryptococcus neoformans H99 measured after 24 to 72 hrs; type: functional; conditions: var grubii H99; method in brief: as §3
[Candida] auris [29] = Antifungal activity against Candida auris assessed as FICI in presence of caspofungin; type: functional, Candidozyma auris; method in brief: as §1
Candida albicans [30] = experiment: Antifungal activity against Candida albicans assessed as FICI in presence of caspofungin; type: functional; method in brief: as §1
Pichia kudriavzevii [31] = experiment: Antifungal activity against Candida krusei 6258 assessed as FICI in presence of voriconazole; type: functional; method in brief: as §1
Cryptococcus neoformans [32] = experiment: Antifungal activity against Cryptococcus neoformans H99 assessed as FICI in presence of voriconazole; type: functional, var grubii H99; method in brief: as §1
Pichia kudriavzevii [33] = experiment: Antifungal activity against fluconazole-resistant Candida krusei assessed as FICI in presence of itraconazole; type: functional; method in brief: as §5
Pichia kudriavzevii [34] = experiment: Antifungal activity against multi-drug resistant Candida krusei measured after 24 to 72 hrs; type: functional
Method in brief: (§6)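 MIC by modified CLSI broth microdilution. Candida strains grown in YNB without ammonium sulfate or amino acids with 1% asparagine, pH 7.0, 2% glucose. Inoculum per CLSI M27A3. Compound serially diluted 32 to 0.03 μg/mL. Incubation 37°C, 5% CO₂, 24–72 h, then OD450. MIC80 taken as the lowest concentration giving 80% growth inhibition versus untreated control.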

Pichia kudriavzevii [35] = experiment: Antifungal activity against Candida krusei measured after 24 to 72 hrs; type: functional; method in brief: as §6
[Candida] auris [36] = Antifungal activity against Candida auris assessed as FICI in presence of voriconazole; type: functional, Candidozyma auris; method in brief: as §1
A549 = experiment: Cytotoxicity against human A549 cells after 24 to 48 hrs by MTT assay; type: functional; conditions: read-out: LD50 (the source's name)
Method in brief: (§7)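 A549 and HepG2 kept in DMEM with 10% FBS and 1% pen-strep. At passage 7, seeded at 10⁵ cells/well and allowed to adhere 14 h. Compound added at 0.03–128 μg/mL, untreated wells as controls. Incubation 37°C, 5% CO₂ for 24 or 48 h. MTT (5 mg/mL in PBS) added for 4 h, formazan dissolved in DMSO, OD570.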

Candida albicans [37] = experiment: Antifungal activity against Candida albicans measured after 24 to 72 hrs; type: functional; method in brief: as §3
HepG2 = experiment: Cytotoxicity against human HepG2 cells after 24 to 48 hrs by MTT assay; type: functional; conditions: read-out: LD50 (the source's name); method in brief: as §7
Pichia kudriavzevii [38] = experiment: Antifungal activity against fluconazole-resistant Candida krusei assessed as FICI in presence of caspofungin; type: functional; method in brief: as §5

SMILES | fractional inhibitory concentration index (FICI) (Candida parapsilosis [1]) | fractional inhibitory concentration index (FICI) (Pichia kudriavzevii [2]) | selectivity ratio [3] | fractional inhibitory concentration index (FICI) (Cryptococcus neoformans [4]) | fractional inhibitory concentration index (FICI) ([Candida] auris [5]) | fractional inhibitory concentration index (FICI) (Candida albicans [6]) | fractional inhibitory concentration index (FICI) (Cryptococcus neoformans [7]) | fractional inhibitory concentration index (FICI) (Aspergillus fumigatus [8]) | MIC80 (Candida parapsilosis [9]) | fractional inhibitory concentration index (FICI) (Candida albicans [10]) | MIC80 (Aspergillus fumigatus [11]) | fractional inhibitory concentration index (FICI) (Pichia kudriavzevii [12]) | fractional inhibitory concentration index (FICI) (Aspergillus fumigatus [13]) | Activity (Cryptococcus neoformans [14]) | fractional inhibitory concentration index (FICI) (Cryptococcus neoformans [15]) | fractional inhibitory concentration index (FICI) (Pichia kudriavzevii [16]) | MIC80 ([Candida] auris [17]) | fractional inhibitory concentration index (FICI) (Aspergillus fumigatus [18]) | fractional inhibitory concentration index (FICI) (Candida parapsilosis [19]) | selectivity ratio [20] | also measured
O=C(N/N=C/c1ccc(Br)cc1O)c1cc(Br)cc(Br)c1O | 0.135 | 2.002 | 533 | 0.261 | 0.18 | 0.375 | 0.247 | 2 | 2 µg/mL (≈ 4.06 µM) | 0.188 | 4 µg/mL (≈ 8.11 µM) | 0.183 | 0.188 | Dose-dependent effect | 0.24 | 0.501 | 0.5 µg/mL (≈ 1.01 µM) | 1.016 | 1.015 | 533 | fractional inhibitory concentration index (FICI) (Pichia kudriavzevii [21]): 0.018; fractional inhibitory concentration index (FICI) (Candida parapsilosis [22]): 2; fractional inhibitory concentration index (FICI) (Candida albicans [23]): 2; MFC100 (Cryptococcus neoformans [24]): 0.12 µg/mL (≈ 0.243 µM); MFC100 (Cryptococcus neoformans [25]): 0.12 µg/mL (≈ 0.243 µM); fractional inhibitory concentration index (FICI) ([Candida] auris [26]): 0.531; fractional inhibitory concentration index (FICI) (Candida parapsilosis [27]): 0.508; MIC80 (Cryptococcus neoformans [28]): 0.06 µg/mL (≈ 0.122 µM); fractional inhibitory concentration index (FICI) ([Candida] auris [29]): 2; fractional inhibitory concentration index (FICI) (Candida albicans [30]): 0.508; fractional inhibitory concentration index (FICI) (Pichia kudriavzevii [31]): 0.129; fractional inhibitory concentration index (FICI) (Cryptococcus neoformans [32]): 0.24; fractional inhibitory concentration index (FICI) (Pichia kudriavzevii [33]): 0.023; MIC80 (Pichia kudriavzevii [34]): 0.25 µg/mL (≈ 0.507 µM); MIC80 (Pichia kudriavzevii [35]): 0.25 µg/mL (≈ 0.507 µM); fractional inhibitory concentration index (FICI) ([Candida] auris [36]): 0.252; CC50 (A549): 32 µg/mL (≈ 64.9 µM); MIC80 (Candida albicans [37]): 2 µg/mL (≈ 4.06 µM); CC50 (HepG2): 32 µg/mL (≈ 64.9 µM)
O=C(N/N=C/c1cc(Br)cc(Br)c1O)c1ccc(Br)c(Br)c1 | 1.03 | 0.125 | 1070 | 0.247 | 1.12 | 0.271 | 0.247 | 2 | 16 µg/mL (≈ 28.8 µM) | 0.37 | > 16 µg/mL | 0.153 | 1.031 | Dose-dependent effect | 0.237 | 1 | 16 µg/mL (≈ 28.8 µM) | 0.281 | 2.015 | 1070 | fractional inhibitory concentration index (FICI) (Pichia kudriavzevii [38]): 0.121; fractional inhibitory concentration index (FICI) (Pichia kudriavzevii [21]): 0.31; fractional inhibitory concentration index (FICI) (Candida parapsilosis [22]): 1.001; fractional inhibitory concentration index (FICI) (Candida albicans [23]): 0.563; MFC100 (Cryptococcus neoformans [25]): 0.12 µg/mL (≈ 0.216 µM); fractional inhibitory concentration index (FICI) ([Candida] auris [26]): 1.001; fractional inhibitory concentration index (FICI) (Candida parapsilosis [27]): 2.007; MIC80 (Cryptococcus neoformans [28]): 0.06 µg/mL (≈ 0.108 µM); fractional inhibitory concentration index (FICI) ([Candida] auris [29]): 0.501; fractional inhibitory concentration index (FICI) (Candida albicans [30]): 0.5; fractional inhibitory concentration index (FICI) (Pichia kudriavzevii [31]): 0.254; fractional inhibitory concentration index (FICI) (Cryptococcus neoformans [32]): 0.247; fractional inhibitory concentration index (FICI) (Pichia kudriavzevii [33]): 0.528; MIC80 (Pichia kudriavzevii [34]): 4 µg/mL (≈ 7.2 µM); MIC80 (Pichia kudriavzevii [35]): > 16 µg/mL; fractional inhibitory concentration index (FICI) ([Candida] auris [36]): 1.001; CC50 (A549): 64 µg/mL (≈ 115 µM); MIC80 (Candida albicans [37]): > 16 µg/mL; CC50 (HepG2): 64 µg/mL (≈ 115 µM)
